The text below walks through data of ChEMBL document CHEMBL4765308, “N-alkylpiperidine carbamates as potential anti-Alzheimer's agents” (Eur J Med Chem, 2020).

In series [1] the target is T1, Amine oxidase [flavin-containing] B (Homo sapiens, UniProt P27338).
T1 sequence (P27338 whole entry): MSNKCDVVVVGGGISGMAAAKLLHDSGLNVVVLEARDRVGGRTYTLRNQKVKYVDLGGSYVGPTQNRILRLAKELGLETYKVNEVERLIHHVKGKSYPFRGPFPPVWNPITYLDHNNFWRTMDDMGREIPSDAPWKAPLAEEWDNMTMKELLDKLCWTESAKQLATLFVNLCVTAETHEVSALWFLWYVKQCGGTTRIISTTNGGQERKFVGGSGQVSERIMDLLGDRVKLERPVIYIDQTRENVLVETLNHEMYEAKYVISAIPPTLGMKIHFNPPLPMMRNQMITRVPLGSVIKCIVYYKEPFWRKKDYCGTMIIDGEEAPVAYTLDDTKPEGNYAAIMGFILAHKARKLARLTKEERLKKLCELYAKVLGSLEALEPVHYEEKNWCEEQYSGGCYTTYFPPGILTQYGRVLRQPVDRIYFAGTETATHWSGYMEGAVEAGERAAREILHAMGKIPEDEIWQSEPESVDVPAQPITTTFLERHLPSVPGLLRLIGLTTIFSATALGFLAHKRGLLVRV
As to the kind of experiment: Inhibition of human recombinant microsomal MAO-B expressed in baculovirus-infected BTI-TN-5B1-4 cells assessed as inhibition of H2O2 production using p-tyramine as substrate preincubated for 15 mins followed by substrate addition by Amplex Red reagent based fluorescence analysis. The essentials: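 Recombinant human MAO-A or MAO-B (insect-cell microsomes) preincubated with compound 15 min at 37 °C in 50 mM sodium phosphate, pH 7.4, 0.05% Triton X-114. Reaction started with 1 mM p-tyramine, 250 µM Amplex Red and 2 U/mL HRP (final concentrations). Resorufin fluorescence (ex 530/em 590 nm) followed for 20 min at 37 °C, duplicates. Blank-corrected residual activity; IC50 from a four-parameter Hill fit.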

Series [2] deals with T2, Acetylcholinesterase (Homo sapiens, UniProt P22303). As to the kind of experiment: Inhibition of human AChE using acetylthiocholine iodide as substrate preincubated with enzyme for 30 mins followed by substrate addition by Ellman's method. (In general: In Ellman's method for cholinesterases, released thiocholine reacts with DTNB.)
In series [3] the target is T3, Cholinesterase (Homo sapiens, UniProt P06276). Kind of series: Inhibition of human BuchE using butyrylthiocholine iodide as substrate preincubated for 30 mins followed by substrate addition by Ellman's method.
Another series is filed under the species Homo sapiens. As to the kind of experiment: Inhibition of HFIP-pretreated human amyloid beta (1 to 42) self aggregation at 10 uM incubated for 36 to 48 hrs by thioflavin-T based fluorescence method relative to control. To be noted: time 36-48 hrs. The essentials: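 HFIP-pretreated Aβ1-42 (1.5 µM) incubated with compound (10 µM) and thioflavin-T (10 µM final) at room temperature with continuous shaking for 36–48 h. Fluorescence (ex 440/em 490 nm) read every 3 min. Percent inhibition compared with Aβ + DMSO control, run in quadruplicate. Three independent experiments, mean ± SD, one-way ANOVA with Bonferroni test.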

For series [4], the system named is SH-SY5Y. Kind of series: Cytotoxicity against human SH-SY5Y cells at 20 uM incubated for 48 hrs […]. It counts as cell-based.
The subject of the next series is HepG2. Kind of series: Cytotoxicity against human HepG2 cells at 50 uM incubated for 48 hrs […]. It counts as cell-based. To be noted: hepg2, 48 h.
For series [5], the target named is T4, Amine oxidase [flavin-containing] A (Homo sapiens, UniProt P21397).
T4 sequence (P21397 whole entry): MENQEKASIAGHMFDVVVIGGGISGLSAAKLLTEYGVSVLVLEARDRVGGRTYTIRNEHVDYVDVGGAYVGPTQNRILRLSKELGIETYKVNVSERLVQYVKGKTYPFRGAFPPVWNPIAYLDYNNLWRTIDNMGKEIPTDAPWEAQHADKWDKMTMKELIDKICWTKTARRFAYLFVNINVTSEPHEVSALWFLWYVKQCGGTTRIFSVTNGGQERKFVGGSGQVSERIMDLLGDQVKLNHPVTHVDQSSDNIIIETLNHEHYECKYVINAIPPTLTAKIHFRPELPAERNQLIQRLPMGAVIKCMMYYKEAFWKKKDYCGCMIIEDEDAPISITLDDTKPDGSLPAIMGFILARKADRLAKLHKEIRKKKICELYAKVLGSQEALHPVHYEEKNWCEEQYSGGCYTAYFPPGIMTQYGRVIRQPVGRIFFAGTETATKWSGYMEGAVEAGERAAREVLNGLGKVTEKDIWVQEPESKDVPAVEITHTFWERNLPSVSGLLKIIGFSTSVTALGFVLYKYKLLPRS
As to the kind of experiment: Inhibition of human recombinant microsomal MAO-A expressed in baculovirus-infected BTI-TN-5B1-4 cells assessed as inhibition of H2O2 production using p-tyramine as substrate preincubated for 15 mins followed by substrate addition by Amplex Red reagent based fluorescence analysis.

Series [6] addresses T2, Acetylcholinesterase. Kind of series: Reversible inhibition of human AChE using acetylthiocholine iodide as substrate preincubated with enzyme at 10XIC50 for 30 mins followed by substrate addition and measured for 5 mins by Ellman's method. The settings on record: time 35.0 min.
Series [7] deals with T3, Cholinesterase. As to the kind of experiment: Reversible inhibition of human BuChE using butyrylthiocholine iodide as substrate preincubated with enzyme at 10XIC50 for 30 mins followed by substrate addition and measured for 5 mins by Ellman's method. The settings on record: time 35.0 min.
For series [8], the target named is T2, Acetylcholinesterase. As to the kind of experiment: Non-time dependent inhibition of human AChE using acetylthiocholine iodide as substrate preincubated with enzyme for 15 to 60 mins followed by substrate addition by Ellman's method. To be noted: time 15-60 min.
Series [9] addresses T3, Cholinesterase. As to the kind of experiment: Non-time dependent inhibition of human BuChE using butyrylthiocholine iodide as substrate preincubated with enzyme for 15 to 60 mins followed by substrate addition by Ellman's method. To be noted: time 15-60 min.
Series [10] concerns SH-SY5Y. Kind of series: Neuroprotective activity against human SH-SY5Y cells assessed as reduction in amyloid beta(1 to 42)-induced cell death at 20 uM measured after 48 hrs by Annexin-V APC/7-AAD staining based flow cytometric analysis. It counts as functional. The essentials: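 Aβ1-42 (5 µM) pre-aggregated 24 h at 37 °C in reduced-serum medium, with or without compound (20 µM). SH-SY5Y cells (2×10^4/well) treated the next day for 48 h, then washed in cold PBS and stained with 7-AAD (2 µg/mL, 10 min, room temperature). Percent 7-AAD-positive cells by flow cytometry, relative to control. At least two independent assays in duplicate; ANOVA with t-test.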
In general terms: A flow cytometer gives signals particle by particle.

The target in series [11] is T1, Amine oxidase [flavin-containing] B. Kind of series: Time dependent inhibition human recombinant microsomal MAO-B expressed in baculovirus-infected BTI-TN-5B1-4 cells assessed as inhibition of H2O2 production using p-tyramine as substrate preincubated with enzyme for 5 to 15 mins followed by substrate addition by Amplex Red reagent based fluorescence analysis. To be noted: time 5-15 min.

Series [12] relates to SH-SY5Y. Kind of series: Reduction in amyloid beta (1 to 42) aggregates in human SH-SY5Y cells at 20 uM incubated for 48 hrs by DAPI stain based immunofluorescence staining analysis. It counts as functional, cell-based. The essentials:
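SH-SY5Y cells on coverslips treated for 48 h with preincubated Aβ1-42 (5 µM) in reduced-serum medium, with or without compound (20 µM). Fixed in 5% formalin, permeabilized with 0.5% Tween 20 and blocked with 3% BSA. Stained with rabbit anti-amyloid fibril LOC antibody (1:1000, 2 h) and Alexa 488 secondary (1.5 h). DAPI-mounted and imaged by confocal microscopy (63× oil).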

Each structure is given as a SMILES string. Structures can show the parent of a compound that is named as a salt. The source made the active and inactive calls. No cut-off for these calls is given here. A value given as a limit tells only on which side of the number the result lay.

T3 sequence (P06276 whole entry): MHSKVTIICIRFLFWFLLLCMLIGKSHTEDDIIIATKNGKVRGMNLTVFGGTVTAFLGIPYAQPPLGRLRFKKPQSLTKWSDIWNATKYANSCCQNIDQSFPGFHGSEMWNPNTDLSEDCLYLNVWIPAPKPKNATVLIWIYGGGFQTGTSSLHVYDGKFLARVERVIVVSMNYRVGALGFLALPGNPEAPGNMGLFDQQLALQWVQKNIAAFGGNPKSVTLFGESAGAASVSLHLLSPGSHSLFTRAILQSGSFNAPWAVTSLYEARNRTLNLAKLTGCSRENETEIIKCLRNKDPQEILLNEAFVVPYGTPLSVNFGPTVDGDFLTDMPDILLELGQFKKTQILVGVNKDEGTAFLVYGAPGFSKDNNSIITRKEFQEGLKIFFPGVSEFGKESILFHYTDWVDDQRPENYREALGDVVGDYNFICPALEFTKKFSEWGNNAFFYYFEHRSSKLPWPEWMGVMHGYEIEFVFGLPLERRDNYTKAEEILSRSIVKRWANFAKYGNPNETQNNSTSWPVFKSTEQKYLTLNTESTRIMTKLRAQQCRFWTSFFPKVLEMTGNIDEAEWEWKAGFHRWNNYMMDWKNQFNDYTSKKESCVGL
T2 sequence (P22303 whole entry): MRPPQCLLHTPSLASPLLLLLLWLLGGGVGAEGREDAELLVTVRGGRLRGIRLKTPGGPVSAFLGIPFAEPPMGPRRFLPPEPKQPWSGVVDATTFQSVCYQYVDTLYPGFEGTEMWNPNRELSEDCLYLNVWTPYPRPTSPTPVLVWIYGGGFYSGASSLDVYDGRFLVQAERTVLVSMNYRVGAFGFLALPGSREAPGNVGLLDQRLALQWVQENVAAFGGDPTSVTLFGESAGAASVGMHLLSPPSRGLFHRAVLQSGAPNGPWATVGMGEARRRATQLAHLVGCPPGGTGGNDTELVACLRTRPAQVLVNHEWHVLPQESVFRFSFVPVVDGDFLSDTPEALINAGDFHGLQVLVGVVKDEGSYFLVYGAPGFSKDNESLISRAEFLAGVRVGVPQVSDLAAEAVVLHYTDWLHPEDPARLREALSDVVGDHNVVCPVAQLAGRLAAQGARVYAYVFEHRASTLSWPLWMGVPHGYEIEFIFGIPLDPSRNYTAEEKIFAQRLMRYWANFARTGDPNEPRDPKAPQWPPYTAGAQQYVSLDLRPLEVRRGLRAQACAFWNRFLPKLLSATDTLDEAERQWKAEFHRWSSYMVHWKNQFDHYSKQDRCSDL

The IC50 is the midpoint of a concentration-inhibition curve. As usually defined, the inhibition is the drop in the measured response relative to a control, in per cent. Regarding `CC(C)c1ccc(NC(=O)OCC2CCN(Cc3ccccc3)CC2)cc1`, the IC50 was above 100 µM in [1], 2.25 µM on Acetylcholinesterase [2], 0.809 µM on Cholinesterase [3] and above 100 µM in series [5]. Also, the inhibition in the series filed under Homo sapiens was below 20%. Further, the Activity entry in the series with SH-SY5Y [4] and with HepG2 was “Non-Toxic” in each case. In addition, the inhibition entry at Acetylcholinesterase [6], on Cholinesterase [7], at Acetylcholinesterase [8] and on Cholinesterase [9] was “Active” throughout.

For `O=C(Nc1ccccc1)OC1CCCN(C2Cc3ccccc3C2)C1` (stereo not drawn), the IC50 in [1] is above 100 µM; at Acetylcholinesterase [2], above 100 µM; against Cholinesterase [3], 0.0645 µM; in [5], above 100 µM. For the same molecule, in the series filed under Homo sapiens, the inhibition was below 20%. Also, the Activity entry in the series on SH-SY5Y [4] and with HepG2 was “Non-Toxic” throughout. For the same molecule, the inhibition result on Acetylcholinesterase [6], on Cholinesterase [7], at Acetylcholinesterase [8] and on Cholinesterase [9] was “Active” throughout.

As to `C#CCN[C@@H]1CCc2ccccc21` [RASAGILINE MESYLATE], the IC50 on Acetylcholinesterase [2] and on Cholinesterase [3] was above 100 µM in each case. The inhibition in the series filed under Homo sapiens was below 20%.

Take `O=C(Nc1ccccc1)OCC1CCN(Cc2ccccc2)CC1`: the IC50 was 26.1 µM in series [1], 7.31 µM at Acetylcholinesterase [2], 0.555 µM on Cholinesterase [3] and above 100 µM in series [5]. In the series filed under Homo sapiens, the inhibition is below 20%. For the same molecule, the Activity result in the series on SH-SY5Y [4] and in the series with HepG2 was “Non-Toxic” in each case. Further, the outcome with SH-SY5Y [10] was Active. For the same molecule, the inhibition entry at Acetylcholinesterase [6], on Cholinesterase [7], on Acetylcholinesterase [8] and at Cholinesterase [9] was “Active” throughout. Also, the “inhibition (INH)” value in series [11] is reported as “Not Active”. Further, the inhibition entry with SH-SY5Y [12] was “inactive”.

Turning to `C#CCN1CCC(OC(=O)Nc2ccc(C(C)C)cc2)CC1`, the IC50 in series [1] was 0.178 µM; on Acetylcholinesterase [2], above 100 µM; at Cholinesterase [3], above 100 µM; in series [5], above 100 µM. Further, the inhibition in the series listed under Homo sapiens came to 25.7%. For the same molecule, the Activity result in the series with SH-SY5Y [4] and with HepG2 was “Non-Toxic” throughout. For the same molecule, in the series on SH-SY5Y [10], the result was Active. Besides, in series [11], the “inhibition (INH)” value was “Active”. Further, the inhibition entry in the series on SH-SY5Y [12] is “Active”.

Consider `CCN(C)C(=O)Oc1cccc([C@H](C)N(C)C)c1` [RIVASTIGMINE TARTRATE], for which the IC50 in series [1] is above 100 µM. Besides, in the series filed under Homo sapiens, the inhibition is below 20%.

With `OCC1CCN(C2Cc3ccccc3C2)CC1`, the IC50 (in [1]; against Acetylcholinesterase [2]; on Cholinesterase [3]; in series [5]) was above 100 µM in each case.

Regarding `C#CCN1CCCC(OC(=O)Nc2ccc(C(C)C)cc2)C1` (stereo not drawn), the IC50 is 71.8 µM in [1], above 100 µM on Acetylcholinesterase [2], above 100 µM on Cholinesterase [3] and above 100 µM in series [5].

With `CCN(C)C(=O)OCC1CCN(C2Cc3ccccc3C2)CC1`, the IC50 in series [1] was above 100 µM; against Acetylcholinesterase [2], above 100 µM; against Cholinesterase [3], 4.46 µM; in [5], above 100 µM.

Take `COc1cc2c(cc1OC)C(=O)C(CC1CCN(Cc3ccccc3)CC1)C2` (stereo not drawn): in the series listed under Homo sapiens, the inhibition was below 20%.

On to `C#CCN1CCCC(OC(=O)N(C)CC)C1` (stereo not drawn), for which the IC50 (in series [1]; on Acetylcholinesterase [2]; at Cholinesterase [3]; in series [5]) was above 100 µM throughout.

On to `Oc1ccc(/C=C/c2cc(O)cc(O)c2)cc1`, for which the inhibition in the series filed under Homo sapiens came out at 86.6%.

Regarding `OCC1CCCN(C2Cc3ccccc3C2)C1` (stereo not drawn), the IC50 (in series [1]; on Acetylcholinesterase [2]; against Cholinesterase [3]; in [5]) was above 100 µM throughout.
